Calls of active or inactive are those of the source. The calls are words filed in the database; no cut-off is given here.
Columns and labels:
[1] = system: T-24; assay: Up-regulation of RIPK3 expression in human T24 cells at 2.5 to 7.5 uM measured by ELISA assay; assay type: functional, cell-based; details: dose 2.5-7.5 µM
How it was run: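 T24 cells pretreated, collected, diluted in PBS, counted and stored overnight at −20 °C. After membrane disruption, lysates centrifuged at 5000 × g for 5 min (4 °C). RIPK1, RIPK3 and MLKL levels then measured with ELISA kits.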

[2] = system: T-24; assay: Induction of necroptosis in human T24 cells assessed as viable cells at 7.5 uM and measured by trypan blue exclusion assay; assay type: functional; details: read-out: Activity
How it was run: (§1)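 T24 cells (2 × 10^5/well) exposed for 16 h with or without Nec-1 (60 μM), then stained with trypan blue. Viable and dead cells counted. Result given as % viable cells relative to untreated control.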

[3] = MRT (0 to 48 hrs) in Sprague-Dawley rat at 6 mg/kg, IG measured HPLC analysis; assay type: ADME, organism-based; details: in vivo, po
How it was run: (§2)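 Fasted (12 h) male-unspecified Sprague-Dawley rats (250 ± 20 g), n = 6 per group. Single intragastric dose of suspension (2 mg mL−1 in Tween 80/0.9% NaCl 1.5:5 v/v). Orbital blood drawn at 0.5–48 h and plasma assayed by reversed-phase C18 HPLC-UV. One-compartment fit, weight 1.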

[4] = system: T-24; assay: Down-regulation of VEGFR-1 mRNA expression in human T24 cells at 7.5 uM measured in presence of 25 uM apatinib by RT-PCR analysis; assay type: functional, cell-based
[5] = system: T-24; assay: Induction of intracellular reactive oxygen species production in human T24 cells at 5 to 10 uM measured in presence of 30 uM z-VAD after 16 hrs by flow cytometry analysis; assay type: functional, cell-based; details: dose 5-10 µM
How it was run: (§3)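 After 5-23 treatment (16 h), floating and adherent T24 cells pooled and loaded with DCFH-DA (final 10 μM) for 30 min at 37 °C in the dark. Cells washed, resuspended in PBS and read by flow cytometry; quantified by luminescence spectrometry as % of control. Runs with zVAD (30 μM) or Nec-1 (60 μM). Three parallel samples.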

[6] = system: T-24; assay: Up-regulation of RIPK2 expression in human T24 cells at 7.5 to 10 uM measured after 16 hrs by Western blot analysis; assay type: functional, cell-based; details: dose 7.5-10 µM
[7] = Antiproliferative activity against human HCV-29 cells measured after 48 hrs by MTT assay; assay type: functional, cell-based; details: HCV-29, 48 h
How it was run: (§4)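 Cells seeded 5 × 10^3 per well, grown overnight at 37 °C, then exposed to compound at final 1–40 μM (1, 2.5, 5, 7.5, 10, 12.5, 15, 20, 30, 40 μM) for the stated period. MTT added, 4 h at 37 °C, formazan dissolved in DMSO, absorbance read. IC50 = concentration killing 50% of cells relative to untreated control; mean ± S.D. of four independent experiments.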

[8] = system: T-24; assay: Induction of apoptosis in human T24 cells at 5 to 7.5 uM measured after 10 hrs by Hoechst 33342 and propidium iodide staining based flow cytometry analysis; assay type: functional, cell-based; details: dose 5-7.5 µM
[9] = system: T-24; assay: Up-regulation of p-MLKL expression in human T24 cells at 7.5 to 10 uM measured after 16 hrs by Western blot analysis; assay type: functional, cell-based; details: dose 7.5-10 µM
[10] = Half-life in Sprague-Dawley rat at 6 mg/kg, IG measured HPLC analysis; assay type: ADME, organism-based; details: in vivo, po
[11] = system: T-24; assay: Down-regulation of p-RIPK3 expression in human T24 cells at 7.5 to 10 uM measured in presence of 60 uM Nec-1 after 16 hrs by Western blot analysis; assay type: functional, cell-based; details: dose 7.5-10 µM
How it was run: (§5)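 T24 cells co-incubated 16 h with or without Nec-1 (60 μM). Lysates quantified by BCA, 40 μg protein resolved by SDS-PAGE, transferred to PVDF, probed with primary and peroxidase-conjugated secondary antibodies, detected by ECL. Band gray values normalized to β-actin loading control.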

[12] = MRT (0 to 48 hrs) in Sprague-Dawley rat at 12 mg/kg, IG measured HPLC analysis; assay type: ADME, organism-based; details: in vivo, po; how it was run: as §2
[13] = system: T-24; assay: Induction of apoptosis in human T24 cells assessed as apoptotic cells at 5 uM measured after 10 hrs by Annexin-V/FITC and propidium iodide staining based flow cytometry analysis; assay type: functional
How it was run: (§6)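 T24 cells in 60 mm dishes treated 10 h at 37 °C, collected, PBS-washed, resuspended in binding buffer, stained with Annexin V-FITC and PI for 15 min at room temperature in the dark. At least 1 × 10^4 events per sample by flow cytometry; apoptotic cells = early (Annexin+/PI−) plus late (Annexin+/PI+). Triplicate experiments.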

[14] = Clearance in Sprague-Dawley rat at 12 mg/kg, IG measured HPLC analysis; assay type: ADME, organism-based; details: in vivo, po
[15] = system: T-24; assay: Induction of intracellular reactive oxygen species production in human T24 cells at 5 to 10 uM measured in presence of 60 uM Nec-1 after 16 hrs by flow cytometry analysis; assay type: functional, cell-based; details: dose 5-10 µM; how it was run: as §3
[16] = system: T-24; assay: Down-regulation of VEGFR-2 mRNA expression in human T24 cells at 5 to 10 uM measured by RT-PCR analysis; assay type: functional, cell-based; details: dose 5-10 µM
[17] = system: T-24; assay: Induction of apoptosis in human T24 cells assessed as increase in Bax expression at 5 to 7.5 uM measured by Western blot analysis; assay type: functional, cell-based; details: dose 5-7.5 µM
How it was run: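 Apoptosis-related proteins measured by Western blot in T24 lysates: 40 μg protein per lane by SDS-PAGE, PVDF transfer, primary and peroxidase-linked secondary antibodies, ECL detection, densitometry of gray values with β-actin as loading control.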

[18] = system: T-24; assay: Induction of apoptosis in human T24 cells assessed as apoptotic cells at 2.5 uM measured after 10 hrs by Annexin-V/FITC and propidium iodide staining based flow cytometry analysis; assay type: functional; how it was run: as §6
[19] = AUMC in Sprague-Dawley rat at 6 mg/kg, IG measured HPLC analysis; assay type: ADME, organism-based; details: in vivo, po
[20] = system: T-24; assay: Induction of necroptosis in human T24 cells assessed as viable cells at 10 uM and measured by trypan blue exclusion assay; assay type: functional; details: read-out: Activity; how it was run: as §1
[21] = system: HepG2; assay: Antiproliferative activity against human HepG2 cells measured after 48 hrs by MTT assay; assay type: functional, cell-based; details: HepG2, 48 h; how it was run: as §4
[22] = system: T-24; assay: Down-regulation of VEGFR-2 mRNA expression in human T24 cells at 7.5 uM measured in presence of 25 uM apatinib by RT-PCR analysis; assay type: functional, cell-based
[23] = Selectivity index, ratio IC50 for antiproliferative activity against human HCV-29 cells over IC50 for antiproliferative activity against human T24 cells; assay type: toxicity, cell-based; details: HCV-29 cells versus T24 cells
How it was run: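 MTT assay, 48 h exposure at final 1–40 μM in T24 and normal bladder epithelial HCV29 cells (5 × 10^3/well, seeded overnight, 37 °C). MTT added for 4 h and formazan dissolved in DMSO. IC50 taken relative to untreated control, four parallel samples. SI = IC50(HCV29)/IC50(T24).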

[24] = Tmax in Sprague-Dawley rat at 12 mg/kg, IG measured HPLC analysis; assay type: ADME, organism-based; details: in vivo, po; how it was run: as §2
[25] = system: T-24; assay: Down-regulation of p-RIPK1 expression in human T24 cells at 7.5 to 10 uM measured in presence of 60 uM Nec-1 after 16 hrs by Western blot analysis; assay type: functional, cell-based; details: dose 7.5-10 µM; how it was run: as §5
[26] = system: T-24; assay: Antiproliferative activity against human T24 cells measured after 48 hrs by MTT assay; assay type: functional, cell-based; details: T-24, 48 h; how it was run: as §4

- MRT last [3]: 9.17 h
- half-life [10]: 6.56 h
- MRT last [12]: 10.3 h
- CL/F [14]: 0.659 mL/min
- AUMC [19]: 606261 hr2.ng/ml
- IC50 [21]: 5.05 µM
- Tmax [24]: 12.4 h
SMILES: O=C(Nc1ccc(C(F)(F)F)cc1)Nc1cccc(CNc2nccnc2Cl)c1
- Activity [1]: Active
- viability at 7.5 µM [2]: 51%
- Activity [4]: Active
- Activity [5]: Active
- Activity [6]: Active
- IC50 [7]: 30 µM
- Activity [8]: Active
- Activity [9]: Active
- Activity [11]: Active
- Activity [13]: 14.83%
- Activity [15]: Active
- Activity [16]: Active
- Activity [17]: Active
- Activity [18]: 9.01%
- viability at 10 µM [20]: 38%
- Activity [22]: Active
- SI [23]: 6.56
- Activity [25]: Active
- IC50 [26]: 4.58 µM

Source: ChEMBL document CHEMBL5104108, “Concise synthesis and biological activity evaluation of novel pyrazinyl-aryl urea derivatives against several cancer cell lines, which can especially induce T24 apoptotic and necroptotic cell death” (RSC Med Chem, 2022)
